Compound activity deposited in PubChem BioAssay by several laboratories.
T cruzi repl = blocks replication of Trypanosoma cruzi; T. cruzi beta-gal in NIH3T3, luminescence, 90 h; inhibition, % (no concentration beside the values); 300,000 tested, 1.4% active; AID 1885;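 active = mean inhibition across valid replicates above about 55%, limit read from the data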;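 note: signal also drops with host cell toxicity which is not excluded here; 0% = plate median of DMSO wells and 100% = zero luminescence signal; higher percent means less beta-gal luminescence so fewer parasites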
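Assay system: NIH/3T3 host cells with β-galactosidase reporter T. cruzi; input: 5,000 host fibroblasts per well; compound: single 50 nL compound addition per well in DMSO; timing: ≥90 h infection period, 3 h prior cell attachment; measured by: GalScreen β-gal luminescence, detergent lysis, 60 min; evaluation: percent inhibition of parasite-derived β-gal signal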
CHOP inh = inhibitors of CHOP induction in ER stress response. CHO-K1 CHOP-promoter luciferase, tunicamycin-induced, 15-18 h. inhibition, % at 10 µM. 220,000 tested, 3.8% active. AID 2732;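 active = compounds that reduced the stress-induced luciferase reporter signal by more than about 70% of percent inhibition, limit read from the data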;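 note: 0% = tunicamycin plus vehicle and 100% = wells without tunicamycin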
Lmaj promast = reduces viability of Leishmania major promastigotes. resazurin fluorescence viability. inhibition, % at 10 µM. 200,000 tested, 9% active; in the data active = inhibition above about 50%;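 note: promastigotes grown with compound for 44 hours at 28 °C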
Dynein cargo inh = blocks dynein driven cargo transport along microtubules; z-score, hits read low; 220,000 tested, 0.47% active; 3617.4 mouse cells, GR-EGFP nuclear translocation imaging; test concentration mostly 20 µM; stimulated with dexamethasone, 1 µM; hits give low values;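 active = plate z-score of nuclear minus cytoplasmic receptor signal below a set negative limit, without overly bright fluorescence or cell loss, cut at about -3.5 in these data, passing the limit was not always enough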;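 note: z-score of nuclear minus cytoplasmic ring GR-EGFP intensity difference per well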
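medium = tetracycline-free induction medium containing charcoal-stripped FBS | also added = 1.0 µM final dexamethasone stimulus | schedule = 48 h induction, 1 h compound, 30 min dex at 37 °C | technique = fixed, Hoechst-stained cells imaged at 10x for EGFP | measure = GR-EGFP nuclear translocation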
UPR CHOP act = apoptotic UPR (CHOP) activation; CHO-CHOP luciferase reporter, luminescence; percent of tunicamycin response over DMSO baseline; activation, % at 10 µM; 330,000 tested, 0.34% active; AID 449763;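 active = at 10 µM dose, activation of 40% or more, normalized to positive control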;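 note: 100% = tunicamycin at 10 µg/mL and 0% = DMSO alone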
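System: CHO CHOP reporter cells. Amount: 500 cells per well. Buffer or medium: F12 medium, 10% FBS. Compound dosing: one dose, 10 µM in 0.5% DMSO. Incubation: 6 h compound exposure at 37 °C after overnight seeding. Technique: Steady-Glo luciferase luminescence. Benchmarks: tunicamycin and DMSO controls.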
UPR XBP1 act = adaptive UPR (XBP1) activation. CHO-XBP1 luciferase reporter, IRE1-XBP1 UPR activation, luminescence; percent of tunicamycin response, DMSO as zero. activation, % at 20 µM. 330,000 tested, 0.33% active;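 active = versus positive control, 20 µM dose yields 30% or more activation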;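 note: 100% = tunicamycin at 10 µg/mL and 0% = DMSO only wells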
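assay system = CHO-XBP1 luciferase reporter cells | amount = 1000 cells/well | buffer or medium = F12 plus 10% FBS | compound dosing = single point, 20 µM final compound, 1% DMSO | incubation = 16-18 h cell attachment at 37 °C, then 6 h compound exposure | detection = Steady-Glo luminescence read | controls = tunicamycin 10 µg/mL and vehicle-only wells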
L major 1uM = L. major promastigote growth inhibition, 1 uM repeat; shares compounds with Lmaj promast; inhibition, % at 1 µM; 1,100 tested, 13% active; resazurin fluorescence, 48 h;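 active = inhibition above about 50% in both repeat tests, limit read from the data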
Numbers without * were called inactive; ? = inconclusive; / = not tested or not shown. The full list was thinned out, with hits kept by preference.

SMILES	T cruzi repl	CHOP inh	Lmaj promast	Dynein cargo inh	UPR CHOP act	UPR XBP1 act	others
COc1ccc(S(=O)(=O)NCC(c2ccc3c(c2)OCO3)N2CCOCC2)cc1 (stereo unspecified)	2	/	/	/	1	0
Cc1nc(-c2ccc(Br)cc2)ccc1C(=O)O	-1	6	-9	0.22	2	1
S=C(NCc1ccco1)NCC(c1ccco1)N1CCCCC1 (stereo unspecified)	-5	6	-1	-0.65	-1	-5
CCC(CC)NCC(O)COc1ccc(Br)cc1 (stereo unspecified)	/	-2	66*	0.42	0	0	L major 1uM=6
Cc1cccc(C(C)C)c1-n1nnnc1-c1ccccc1	1	30	23	-0.49	-2	-1
COc1cc(/C=N/NC(=O)CN2CCOCC2)ccc1OCc1ccccc1	-11	-24	-3	-0.2	-1	-1
COc1ccc(CC(O)COS(N)(=O)=O)cc1 (stereo unspecified)	-10	/	/	/	0	2
O=C1c2ccccc2-c2c1cccc2C(=O)N(CCO)CCO	-20	-16	-8	-1.2	-1	-2
CCCNC(=O)OCCC12CC3CC(CC(C3)C1)C2	15	62	97*	-0.13	4	3	L major 1uM=-16
O=C(Nc1ccc(F)cc1F)N1CCCCC1c1cccnc1 (stereo unspecified)	57*	25	73*	-0.78	-1	3	L major 1uM=10
O=C(CN1C(=O)NC2(CCCC2)C1=O)Nc1cc(S(=O)(=O)N2CCOCC2)ccc1OCC(F)(F)F	6	/	/	/	-1	-1
COc1ccc(OCC(O)Cn2cnc(-c3ccc(Br)cc3)c2)cc1 (stereo unspecified)	-9	22	-3	-0.32	-1	-1
O=C(NC(=S)N1CCN(C(c2ccccc2)c2ccccc2)CC1)c1ccc(S(=O)(=O)N2CCOCC2)cc1	24	22	99*	-0.29	4	3	L major 1uM=-3
CCn1c(CNc2ccc(Cl)cc2)nnc1SCC(=O)OC1CCCCC1	-2	31	3	0.14	2	-1
Nc1ccccc1Nc1ccccc1	27	17	99*	-0.86	4	6	L major 1uM=-16
NC(=S)Nn1c(CCC(=O)O)ccc1-c1ccccc1	-19	10	66*	0.68	-1	0	L major 1uM=-17
N#CC(c1ccccc1)(c1ncc(C(F)(F)F)cc1Cl)N1CCOCC1 (stereo unspecified)	-3	2	-1	-0.35	-1	1
COc1cc(/C=C2\C(=O)ON=C2c2ccccc2)cc(Cl)c1O	-8	34	50*	-0.86	20	-3	L major 1uM=17
Cc1ccc(OCCCCn2ccnc2)c(Cl)c1	61*	9	98*	-0.69	2	1	L major 1uM=74*
O=C(Nc1ccc(Cl)c(Cl)c1)c1ccc(Cl)c(Cl)c1	20	6	/	0.19	5	3
CCN(CC(=O)NCc1cccs1)C(=O)c1cccc(Cl)c1	/	/	/	/	0	0
Cc1ccccc1CCNC(=O)c1ccc(Cl)c(S(=O)(=O)N2CC(C)OC(C)C2)c1 (stereo unspecified)	/	/	/	/	0	0
CCN(CC(=O)Nc1ccc(NC(C)=O)cc1)C(=O)c1cccc(S(=O)(=O)N2CCCC2)c1	4	/	/	/	2	0
CN1CCN(C(=O)C2CC(=O)N(c3ccc(Cl)cc3)C2)CC1 (stereo unspecified)	13	/	/	/	3	4
Cc1ccc(SCc2[nH]nc3c2C(c2ccco2)C(C#N)=C(N)O3)cc1 (stereo unspecified)	-14	10	62*	-0.18	4	1
SMILES	T cruzi repl	CHOP inh	Lmaj promast	Dynein cargo inh	UPR CHOP act	UPR XBP1 act	others
CCOC(=O)C1(CCCc2ccccc2)CCN(C(=O)COC)CC1	-11	-1	/	-1	2	-4
O=C(CN1CCCCC1)N1CCCc2c1c(=O)oc1ccc(OCc3ccccc3)cc21	23	48	67*	-0.59	-2	0	L major 1uM=-2
COc1ccc(CCN(C)Cc2cccc3ccccc23)cc1OC	?	/	/	/	1	-5
Cc1ccc(C(CCNC(C)c2cccs2)c2ccco2)cc1 (stereo unspecified)	2	0	/	0.13	0	-3
COc1ccc(C(=O)CSc2nnc(-c3ccc(C)cc3)o2)cc1	-13	4	-6	0.23	-1	4
CCN(CC)CCN(C(=O)CCS(=O)(=O)c1ccccc1)c1nc2cc(C)cc(C)c2s1	72*	/	/	/	2	-1
CCC(C)(c1nnnn1-c1c(C)cccc1C)N(N=O)c1ccccc1Cl (stereo unspecified)	/	24	100*	-0.77	/	/	L major 1uM=95*
Cc1ccc(C2CC(=O)c3cnn(-c4nc(C)cc(C)n4)c3C2)cc1 (stereo unspecified)	-3	33	75*	0.6	-1	1	L major 1uM=16
CCn1c(-c2ccc(N(C)C)cc2)nc2ccccc21	58*	/	97*	2.5	3	2	L major 1uM=22
Clc1ccc(Nc2ccc(-n3ccnc3)nn2)cc1Cl	13	22	51*	0.7	7	11	L major 1uM=-3
COc1ccc(C(C)NC(=O)Cc2cccs2)cc1OC (stereo unspecified)	-5	/	/	/	1	-4
Cc1cccn2c(=O)c(C=O)c(N3CCCCC3)nc12	-7	13	0	0.87	1	-2
Nc1ccc(-c2nc3ccc(-c4nc5ccccc5o4)cc3[nH]2)cc1	11	-22	76*	0.93	7	8	L major 1uM=-27
CCCNCC1COc2ccccc2O1 (stereo unspecified)	-12	-31	39	-0.16	0	1
c1ccc2c(c1)OC(CCCN1CCCCC1)c1ccccc1S2 (stereo unspecified)	26	4	100*	1.9	2	2	L major 1uM=95*
CCOc1ccc(N(CC(=O)Nc2ccccc2Cl)S(C)(=O)=O)cc1	1	/	/	/	-2	-2
O=C(COC(=O)CCN1C(=O)/C(=C\C=C\c2ccccc2)SC1=S)Nc1ccc(Br)cc1	8	72*	-7	-1	-2	-6
COc1cc(/C=C/C(=O)O)cc(OC)c1O	-10	/	/	/	0	-5
O=C1CC(Cc2ccccc2)C(=O)N1CCCn1ccnc1 (stereo unspecified)	-12	12	99*	-0.5	-2	1	L major 1uM=-5
CCOc1ccc(Oc2ccc(C(F)(F)F)cc2N)cc1	4	78*	51*	0.099	5	-2	L major 1uM=-10
